Reference: publication PMC2669315 (Bioorganic & medicinal chemistry, 2008)
Each block holds one compound with its values, some of them ahead of it.

What was measured:
[1] = tested on: Hsp90 client proteins Her2, Raf-1, and Akt; assay: Western blot analysis of Hsp90 client protein degradation in MCF-7 cells; assay type: cell-based, human; conditions: for IC50: Homo sapiens, MCF7, 24 h, read-out: Hsp90 client protein degradation IC50s; for degradation of Hsp90 client proteins (Her2, Raf-1, Akt) / effect on actin (non Hsp90-dependent protein): MCF-7 cells, 24 h, western blot
How it was run: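 MCF-7 cells were seeded at 1×10^6 per dish and left to attach overnight. Test compound was added at varying concentrations and incubated 24 h at 37 °C, 5% CO2. Cells were then harvested and client protein levels analysed by western blot using a previously reported method.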

[2] = tested on: Hsp90; assay type: biochemical, rabbit
[3] = tested on: MCF-7 cells; assay: Anti-proliferation assay; assay type: cell-based, human
How it was run: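 MCF-7 cells were grown in 1:1 DMEM:Ham's F-12 with non-essential amino acids, 2 mM L-glutamine, penicillin/streptomycin and 10% FBS, at 37 °C and 5% CO2. They were seeded at 2000/well and left to attach overnight. Test compound was added at varying concentrations in DMSO (1% final) for 72 hr. Viable cells were measured by MTS/PMS and normalised to 1% DMSO wells as 100% proliferation.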

[4] = tested on: Her2; assay: Her2 ELISA in SKBr3 cells; assay type: cell-based, human; conditions: for fold decrease in Her2 degradative activity for meta substituents: meta chloro or methoxy substituent on the benzamide
How it was run: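 SKBr3 cells were grown as for the proliferation assay, seeded at 3000/well, attached overnight, then given test compound at varying concentrations for 24 hr. Cells were washed with ice-cold PBS/1% Tween and fixed in -20 °C methanol (10 min, 4 °C), then blocked 1 hr in 5% BSA/PBST at rt. Rabbit anti-Her2 (1:500) went on overnight at 4 °C, then HRP anti-rabbit IgG (1:1000) for 2 hr at rt. Read-out was chemiluminescence on a luminometer.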

[5] = tested on: Hsp90; conditions: assay validation; cited from earlier work

IC50 [1]: 10 to 20 µM
SMILES: CC(=O)NC1=C(c2ccc(Cl)cc2)C(=O)c2ccccc2C1=O [Compound 3g]
degradation of Hsp90 client proteins (Her2, Raf-1, Akt) [1]: induced the degradation of these client proteins in a concentration-dependent manner
effect on actin (non Hsp90-dependent protein) [1]: no similar effects on actin

inhibition of luciferase refolding (in words) [2]: unable to inhibit luciferase refolding
SMILES: COc1ccc(C2=C(NC(=O)c3ccc(OC)c(-c4cccc(OC)c4)c3)C(=O)c3ccccc3C2=O)cc1 [Compound 11, 3’,6-dimethoxy-N-(3-(4-methoxyphenyl)-1,4-dioxo-1,4-dihydronaphthalen-2-yl)biphenyl-3-carboxamide]

inhibition of luciferase refolding (in words) [2]: low micromolar activity
IC50 ([3]; Homo sapiens, MCF7, read-out: anti-proliferative activity IC50): 1.7 to 3 µM
IC50 [1]: 10 to 20 µM
SMILES: COc1cccc(-c2cc(C(=O)NC3=C(Cl)C(=O)c4ccccc4C3=O)ccc2OC)c1 [Compound 12]
degradation of Hsp90 client proteins (Her2, Raf-1, Akt) [1]: induced the degradation of these client proteins in a concentration-dependent manner
effect on actin (non Hsp90-dependent protein) [1]: no similar effects on actin

IC50 [1]: 5 to 10 µM
SMILES: COc1ccc(C2=C(NC(=O)c3ccccc3Cl)C(=O)c3ccccc3C2=O)cc1 [Compound 13a]
degradation of Hsp90 client proteins (Her2, Raf-1, Akt) [1]: induced the degradation of these client proteins in a concentration-dependent manner
effect on actin (non Hsp90-dependent protein) [1]: no similar effects on actin

SMILES: COc1ccc(C2=C(NC(=O)c3cccc(Cl)c3)C(=O)c3ccccc3C2=O)cc1 [Compound 13b]
fold decrease in Her2 degradative activity for meta substituents [4]: 6 fold

SMILES: COc1ccc(C2=C(NC(=O)c3cccc(OC)c3)C(=O)c3ccccc3C2=O)cc1 [Compound 13e]
fold decrease in Her2 degradative activity for meta substituents [4]: 15 fold

SMILES: COc1ccc(C2=C(NC(=O)c3cccc4ccccc34)C(=O)c3ccccc3C2=O)cc1 [Compound 13g]
fold decrease in Her2 activity compared to the corresponding benzamide (4d) ([4]; vs 4d): 3 fold

SMILES: COc1ccc(C2=C(NC(=O)c3ccc4ccccc4c3)C(=O)c3ccccc3C2=O)cc1 [Compound 13h]
Her2 degradative activity (in words) [4]: complete loss of Her2 degradative activity

inhibition of luciferase refolding (in words) [2]: low micromolar activity
SMILES: COc1ccc(C2=C(NC(=O)C3CCCCC3)C(=O)c3ccccc3C2=O)cc1 [Compound 13i]

SMILES: CC(=O)C1=C(c2ccccc2)C(=O)c2ccccc2C1=O [HTS1]
fold greater anti-proliferative activity against MCF-7 cells compared to SKBr3 cells ([3]; MCF-7 vs SKBr3): 4 fold

SMILES: CO[C@@H]1[C@@H](OC(N)=O)[C@@H](O)[C@H](Oc2ccc3c(O)c(NC(=O)c4ccc(O)c(CC=C(C)C)c4)c(=O)oc3c2C)OC1(C)C [novobiocin]
reduction of luciferase renaturation by known Hsp90 inhibitors [5]: significantly reduce the renaturation of luciferase
